Reference: PMC4788500 (Structure (London, England : 1993), 2015)

Experiments:
PdZA = assay: Displacement of PdZA from PtdSer/PtdIns; assay type: binding; conditions: vesicles with 5 or 12.5 µM PtdIns(4,5)P2, 15% PtdSer
PLCδ1 PH domain = biological target: T1, PLCδ1 PH domain (Rattus norvegicus, UniProt P10688); assay: Isothermal titration calorimetry, PLCδ1 PH domain; assay type: binding; conditions: read-out: dissociation constant (KD) by ITC; PBS, 25°C; three independent experiments
T1 sequence (P10688 11-140): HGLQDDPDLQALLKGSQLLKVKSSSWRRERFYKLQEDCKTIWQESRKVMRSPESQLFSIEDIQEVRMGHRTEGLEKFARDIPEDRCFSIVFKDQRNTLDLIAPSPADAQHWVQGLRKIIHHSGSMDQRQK

[1] = biological target: T2, ASAP1 PH domain, lysine 355 mutant (Mus musculus, UniProt Q9QWY8, K355N); assay: diC4-PtdIns; assay type: binding; conditions: atypical-site mutant
T2 sequence (Q9QWY8 325-451 K355N): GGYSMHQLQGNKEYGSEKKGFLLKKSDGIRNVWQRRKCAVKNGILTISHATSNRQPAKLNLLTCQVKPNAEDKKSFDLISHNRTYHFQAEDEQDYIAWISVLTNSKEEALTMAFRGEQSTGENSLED
Procedure, shortened: (§1)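 ASAP1 PH domain, wild-type or site-directed mutant, is used at 1 µM and mixed with varying diC4-PtdIns(4,5)P2 in 20 mM HEPES pH 7.4, 100 mM NaCl. Tryptophan fluorescence spectra are recorded with excitation at 280 nm and emission at 310–450 nm. Signal is normalized to fluorescence without diC4-PtdIns(4,5)P2 and plotted against lipid concentration.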

ASAP1 [2] = biological target: T3, ASAP1 (Mus musculus, UniProt Q9QWY8); conditions: cited from earlier work
T3 sequence (Q9QWY8 325-724): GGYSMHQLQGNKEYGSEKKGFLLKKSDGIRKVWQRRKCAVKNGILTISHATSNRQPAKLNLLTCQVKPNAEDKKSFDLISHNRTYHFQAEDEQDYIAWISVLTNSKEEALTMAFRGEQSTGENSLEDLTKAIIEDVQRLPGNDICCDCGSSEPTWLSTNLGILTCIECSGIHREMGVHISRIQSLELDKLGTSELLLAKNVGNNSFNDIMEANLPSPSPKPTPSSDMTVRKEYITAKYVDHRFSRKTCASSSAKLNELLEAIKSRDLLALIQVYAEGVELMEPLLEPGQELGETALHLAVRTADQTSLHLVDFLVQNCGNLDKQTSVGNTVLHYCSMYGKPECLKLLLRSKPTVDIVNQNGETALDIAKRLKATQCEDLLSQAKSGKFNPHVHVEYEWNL

[3] = biological target: T4, ASAP1 PH domain, arginine 360 mutant (Mus musculus, UniProt Q9QWY8, R360Q); assay: diC4-PtdIns; assay type: binding; conditions: canonical-site mutant
T4 sequence (Q9QWY8 325-451 R360Q): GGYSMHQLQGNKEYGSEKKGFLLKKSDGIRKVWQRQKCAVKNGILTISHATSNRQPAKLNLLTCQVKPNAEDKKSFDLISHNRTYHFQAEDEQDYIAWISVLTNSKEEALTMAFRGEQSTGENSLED
Procedure, shortened: as §1

ASAP1 [4] = biological target: T3, ASAP1; assay: Anionic phospholipid dependence of ASAP1; assay type: biochemical; conditions: LUVs; from C50 values
Procedure, shortened: (§2)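 Construct is PZA, the PH–Arf GAP–ankyrin repeat fragment of ASAP1, prepared as previously described. It is titrated into reactions with myrArf1·GTP as substrate and LUVs of the indicated lipid composition (e.g. 15% PtdSer, 10% PtdIns(4,5)P2, or both). Reactions run 3 min. Percent of Arf-bound GTP hydrolyzed is plotted against PZA concentration. C50 is the PZA concentration giving 50% hydrolysis, estimated from three experiments.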

myrArf1·GTP = assay type: biochemical; conditions: absence of anionic phospholipid
Procedure, shortened: as §2

Molecule: O=P(O)(O)O[C@@H]1[C@H](O)[C@H](O)[C@@H](OP(=O)(O)O)[C@H](OP(=O)(O)O)[C@H]1O [Ins(1,4,5)P3, inositol 1,4,5-trisphosphate]
- Ins(1,4,5)P3 concentration displacing half of the protein from LUVs (PdZA): less than half the PtdIns(4,5)P2 concentration
- Kd (PLCδ1 PH domain): 180 ± 30 nM

Molecule: CCCC(=O)OC[C@H](COP(=O)(O)O[C@@H]1[C@H](O)[C@H](O)[C@@H](OP(=O)(O)O)[C@H](OP(=O)(O)O)[C@H]1O)OC(=O)CCC [diC4-PtdIns(4,5)P2, dibutyryl PtdIns(4,5)P2]
- binding compared with wild-type protein (tryptophan fluorescence) [1]: no effect on binding
- increase of ASAP1 activity at saturating concentrations (ASAP1 [2]; soluble lipid, no bilayer, ref Che et al., 2005): 2- to 4 fold
- binding compared with wild-type protein (tryptophan fluorescence) [3]: reduced binding

Molecule: Phosphatidylinositol 4,5-bisphosphate [PtdIns(4,5)P2]
- increase of GAP activity compared with PtdSer alone (ASAP1 [4]): ~1,500 fold
- increase of GAP activity compared with no anionic lipid (ASAP1 [4]): approximately 20,000 fold
- increase of ASAP1 enzymatic activity on binding to the PH domain (ASAP1 [2]; ref Kam et al., 2000): approximately 10,000 fold

Molecule: phosphatidylserine [PtdSer]
- increase of GAP activity compared with no anionic lipid (ASAP1 [4]): 15 fold

B1: Wild-type: His10-[325–724]ASAP1: fragment of ASAP1 comprising the PH, Arf GAP, and Ankyrin repeat domains (protein, UniProt Q9ULH1 325-724, looked up, fragment)
chain: SEKKGYLLKKSDGIRKVWQRRKCSVKNGILTISHATSNRQPAKLNLLTCQVKPNAEDKKSFDLISHNRTYHFQAEDEQDYVAWISVLTNSKEEALTMAFRGEQSAGENSLEDLTKAIIEDVQRLPGNDICCDCGSSEPTWLSTNLGILTCIECSGIHREMGVHISRIQSLELDKLGTSELLLAKNVGNNSFNDIMEANLPSPSPKPTPSSDMTVRKEYITAKYVDHRFSRKTCSTSSAKLNELLEAIKSRDLLALIQVYAEGVELMEPLLEPGQELGETALHLAVRTADQTSLHLVDFLVQNCGNLDKQTALGNTVLHYCSMYSKPECLKLLLRSKPTVDIVNQAGETALDIAKRLKATQCEDLLSQAKSGKFNPHVHVEYEWNLRQEEIDESDDDLDDK
modifications: His10 tag
- amount of ASAP1 necessary to hydrolyze 50% of the GTP bound to Arf (C50) (myrArf1·GTP): 1 µM
